Here are results for seven compounds from ChEMBL document CHEMBL1146574, “A novel 5-HT receptor ligand and related cytotoxic compounds from an acid mine waste extremophile” (J Nat Prod, 2003).

One data set concerns Artemia. Briefly: Toxicity against brine shrimp. Format: organism-based. The conditions noted are these: in vivo.
For data set [1], the target named is 5-hydroxytryptamine receptor 2A (Rattus norvegicus) (UniProt P14842). Kind of data set: Displacement of [3H]ketanserin from rat 5HT2A receptor expressed in mouse NIH3T3 cells assessed as bound radiolabeled ligand remaining by liquid scintillation relative to control. In kind it is cell-based. Summed up:
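Crude membranes from confluent NIH 3T3 cells stably expressing rat 5-HT2A receptor (DMEM, 10% calf serum, geneticin), prepared freshly in 50 mM Tris, 4 mM CaCl2, 10 µM pargyline, pH 7.4. Tritiated ligand 0.5 nM final; nonspecific binding with 10 µM 5-HT; test compounds at 100 µM. Triplicate 1 mL reactions, 30 min at 30 °C. Glass-fiber filtration, scintillation counting, reported as percent of control binding.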

Sequence of 5-hydroxytryptamine receptor 2A (Rattus norvegicus) (P14842 whole entry): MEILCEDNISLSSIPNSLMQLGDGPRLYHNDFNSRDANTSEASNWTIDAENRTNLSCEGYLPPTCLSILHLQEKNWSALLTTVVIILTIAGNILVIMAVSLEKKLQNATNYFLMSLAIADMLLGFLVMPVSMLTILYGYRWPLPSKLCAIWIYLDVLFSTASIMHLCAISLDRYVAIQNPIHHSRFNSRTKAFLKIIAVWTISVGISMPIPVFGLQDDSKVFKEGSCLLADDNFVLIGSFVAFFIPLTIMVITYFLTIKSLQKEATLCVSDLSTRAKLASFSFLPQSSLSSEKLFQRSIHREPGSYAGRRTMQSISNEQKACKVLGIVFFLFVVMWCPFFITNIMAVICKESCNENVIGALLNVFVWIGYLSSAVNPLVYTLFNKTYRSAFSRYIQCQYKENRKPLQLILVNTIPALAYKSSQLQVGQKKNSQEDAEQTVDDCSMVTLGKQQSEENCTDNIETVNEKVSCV

Consider `CC(=O)OCCc1ccc(OCC=C(C)C)cc1` [ETROGOL ACETATE], for which the Activity entry with Artemia is “Toxic”; in data set [1], 11%.
For `C[C@H]1CC[C@H]2[C@H]1C[C@H](C(C)(C)O)CC[C@@]2(C)O`, in the data set on Artemia, the Activity result is “Non-toxic”.
With `CC(=O)NC(Cc1ccc(OCC=C(C)C)cc1)C(=O)O` (stereo not given), the Activity entry in the data set with Artemia is “Toxic”; in data set [1] it was 85%.
In the case of `C[C@H]1CC[C@H]2[C@H]1C[C@]1([C@@H](C)CO)CC[C@]2(C)O1`, in the data set with Artemia, the Activity entry is given as “Non-toxic”.
Same read-out and setting: in the case of `C=C(C)[C@@H]1CC[C@@](C)(O)[C@H]2CC[C@H](C)[C@@H]2C1` it was “Non-toxic”.
Consider `COC(=O)C(Cc1ccc(OCC=C(C)C)cc1)NC(C)=O` (stereo not given), for which the Activity in data set [1] stood at 85%.
Take `CC(C)=CCOc1ccc(CCO)cc1` [ETROGOL]: the Activity result in the data set with Artemia was “Toxic”; in data set [1], 85%.
